From paper PMC8603004 (EFSA Journal, 2021)
Values joined by “and” are separate entries in the source; they are usually repeats but may differ in a detail not shown here. Equal values may be shown once.

Assays:
[1] = tested on: New Zealand White rabbits; experiment: Prenatal developmental toxicity study; conditions: rabbit, in vivo
[2] = ADME of 14C‐3‐NOP following single or multiple oral administration; type: in vivo, rat; conditions: for Radioactivity in plasma 48 h after the last dose: 50 mg/kg bw for five days
[3] = Overall NOAEL and health‐based guidance value
[4] = tested on: Syrian hamster embryo cells; experiment: Cell transformation assay; type: cell-based; conditions: 500 to 2,500 μg/mL, 7 days
Procedure, shortened: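 GLP in vitro transformation assay in Syrian hamster embryo cells, following the OECD draft proposal (2012). The test compound was given as a continuous 7-day treatment at six concentrations from 500 to 2,500 μg/mL, chosen from a dose-range finding test. The frequency of morphologically transformed colonies was scored against positive and vehicle controls.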

[5] = tested on: L5178Y TK +/− mouse lymphoma; experiment: L5178Y TK+/− mouse lymphoma assay; type: cell-based; conditions: up to 1,211 μg/mL, presence and absence of S9‐mix
Wistar rats [6] = experiment: 90‐day oral gavage study; type: in vivo
[7] = tested on: Holstein Friesian dairy cows; experiment: Dose‐range finding study in dairy cows; type: in vivo; conditions: group 10× (16 g 3‐NOP/day, 800 mg/kg complete feed) compared to the control
[8] = Second goat experiment, pre‐dosed 5 days; type: in vivo, lactating goat
Beagle dogs = experiment: 90‐day oral gavage study; type: in vivo
Wistar rats [9] = experiment: Two‐generation reproduction toxicity study; conditions: rat, in vivo
[10] = single 50 mg/kg bw, males, 48 h
[11] = trial iii, 500 mg/kg bw, 1 h, females
[12] = trial iii, 500 mg/kg bw, 1 h, males
[13] = trial iv, 5 x 50 mg/kg bw, 48 h after last administration, females
[14] = trial iv, 5 x 50 mg/kg bw, 48 h after last dose, males
[15] = 3.28 mg/kg bw per day, two days labelled

## O=[N+]([O-])OCCCO [3‐NOP, propan‐1,3‐diol‐mononitrate]
[1]
  NOAEL for maternal and developmental toxicity: at least 450 mg/kg bw per day
[2]; 500 mg/kg, 1 h, females
  Parent compound in the stomach and caecum: 70 % of administered dose
[2]; 500 mg/kg, 1 h, males
  Parent compound in the stomach and caecum: 83 % of administered dose
[2]; 500 mg/kg, 1 h, two values given, sexes not named
  Parent compound in the liver: 3.5 % of TRR
[2]; single 50 mg/kg bw, females
  Total mean recovery of administered radioactivity: 91.1%
  Urinary excretion, mean: 4.8%
[2]; single 50 mg/kg bw, females, 50 mg/kg
  Mean radioactivity in plasma 48 h after dosing: 4.2 μg 3‐NOP‐eq/mL and 4.22 μg 3‐NOP‐eq/mL
[2]; single 50 mg/kg bw, males
  Total mean recovery of administered radioactivity: 95.9%
  Urinary excretion, mean: 6.3%
[2]; single 50 mg/kg bw, males and females
  Administered radioactivity recovered in expired air: about 80%
[2]; [10]
  Mean concentration of TR in adrenals: 19.5 μg 3‐NOP‐eq/g
  Mean concentration of TR in bone marrow: 14.3 μg 3‐NOP‐eq/g
  Mean concentration of TR in kidneys: 10.9 μg 3‐NOP‐eq/g
  Mean concentration of TR in liver: 12.6 μg 3‐NOP‐eq/g
[2]; single 50 mg/kg bw, males, 50 mg/kg
  Mean radioactivity in plasma 48 h after dosing: 7.0 μg 3‐NOP‐eq/mL and 7.03 μg 3‐NOP‐eq/mL
[2]; single 500 mg/kg bw, females
  Administered radioactivity recovered in expired air: 61.7%
  Total mean recovery of administered radioactivity: 85.3%
  Urinary excretion, mean: 13.1%
[2]; single 500 mg/kg bw, females, 500 mg/kg
  Mean radioactivity in plasma 48 h after dosing: 34.5 μg 3‐NOP‐eq/mL and 34.47 μg 3‐NOP‐eq/mL
[2]; single 500 mg/kg bw, males
  Administered radioactivity recovered in expired air: 73.5%
  Total mean recovery of administered radioactivity: 93.2%
  Urinary excretion, mean: 11.3%
[2]; single 500 mg/kg bw, males, 500 mg/kg
  Mean radioactivity in plasma 48 h after dosing: 51.9 μg 3‐NOP‐eq/mL and 51.92 μg 3‐NOP‐eq/mL
[2]; trial iii, 500 mg/kg bw, 15 min, females
  Mean concentration of TR in plasma: 477 μg 3‐NOP‐eq/mL
[2]; trial iii, 500 mg/kg bw, 15 min, males
  Mean concentration of TR in plasma: 396 μg 3‐NOP‐eq/mL
[2]; trial iii, 500 mg/kg bw, 45 min, females
  Mean concentration of TR in plasma: 629 μg 3‐NOP‐eq/mL
[2]; trial iii, 500 mg/kg bw, 45 min, males
  Mean concentration of TR in plasma: 512 μg 3‐NOP‐eq/mL
[2]; [11]
  Mean concentration of TR in plasma: 583 μg 3‐NOP‐eq/mL
  TR in kidneys: 865 μg 3‐NOP‐eq/g
  TR in liver: 622 μg 3‐NOP‐eq/g
[2]; [12]
  Mean TR in kidneys: 636 μg 3‐NOP‐eq/g
  Mean TR in liver: 655 μg 3‐NOP‐eq/g
  Mean TR in lungs: 494 μg 3‐NOP‐eq/g
  Mean TR in pancreas: 471 μg 3‐NOP‐eq/g
  Mean concentration of TR in plasma: 467 μg 3‐NOP‐eq/mL
[2]; trial iii, 500 mg/kg bw, all animals
  Time of TR max in plasma: 45 min
[2]; trial iv, females
  Radioactivity in plasma 48 h after the last dose: 11.7 μg 3‐NOP‐eq/mL
  Radioactivity in carcass: 3.6%
  Total mean recovery of the administered radioactivity: 83.1%
[2]; trial iv, males
  Radioactivity in plasma 48 h after the last dose: 14.4 μg 3‐NOP‐eq/mL
  Radioactivity in carcass: 3.5%
  Total mean recovery of the administered radioactivity: 86.4%
[2]; [13]
  TR in adrenals: 57.0 μg 3‐NOP‐eq
  TR in bone marrow: 21.3 μg 3‐NOP‐eq/g
  TR in kidneys: 30.0 μg 3‐NOP‐eq
  TR in liver: 32.3 μg 3‐NOP‐eq
  TR in lungs: 20.7 μg 3‐NOP‐eq/g
  TR in ovaries: 35.7 μg 3‐NOP‐eq
  TR in pancreas: 21.6 μg 3‐NOP‐eq/g
  TR in renal fat: 34.1 μg 3‐NOP‐eq
  TR in spleen: 20.1 μg 3‐NOP‐eq/g
  TR in thymus: 24.7 μg 3‐NOP‐eq/g
[2]; [14]
  TR in adrenals: 51.2 μg 3‐NOP‐eq/g
  TR in bone marrow: 34.1 μg 3‐NOP‐eq/g
  TR in epididymis: 18.2 μg 3‐NOP‐eq/g
  TR in kidneys: 34.8 μg 3‐NOP‐eq/g
  TR in liver: 34.9 μg 3‐NOP‐eq/g
  TR in lungs: 18.7 μg 3‐NOP‐eq/g
  TR in pancreas: 20.0 μg 3‐NOP‐eq/g
  TR in prostate: 24.6 μg 3‐NOP‐eq/g
  TR in spleen: 22.9 μg 3‐NOP‐eq/g
  TR in thymus: 28.5 μg 3‐NOP‐eq/g
[2]; trial iv, 48 h after the last dose
  Mean cumulative excretion via the expired air: about 70 % of the total administered radioactivity
[3]; NOAEL 100 mg/kg bw per day, uncertainty factor of 100
  Health‐based guidance value (acceptable daily intake, ADI): 1 mg 3‐NOP/kg bw per day
[3]; subchronic toxicity studies in rats, mice and dogs
  Overall NOAEL: 100 mg/kg bw per day
[4]
  Morphologically transformed colonies: No significant increase in the frequency of morphologically transformed colonies
[5]
  Mutation frequencies (MF): No biologically significant increases in MF
Wistar rats [6]; females
  NOAEL: 300 mg/kg bw per day
Wistar rats [6]; males, effects on spermatogenesis
  NOAEL: 100 mg 3‐NOP/kg bw per day
Skin corrosion study
  Skin corrosion potential: not corrosive to skin
[7]
  Feed intake: significantly (p < 0.05) reduced
[8]; [15]
  Radioactivity excreted via faeces: 0.71 % of radioactivity totally app
  Radioactivity excreted via milk: 4.48 % of radioactivity totally app
  Radioactivity excreted via urine: 1.97 % of radioactivity totally app
  Radioactivity in the intestinal tract content: 14.87 % of radioactivity totally app
  Radioactivity remaining in the total edible tissues: 8.99 % of radioactivity totally app
  Total radioactivity excreted: 7.18%
  Total recovery at sacrifice: 31.04%
[8]; 0.5 h after the first administration
  Radioactive residues in plasma: 2.31 mg 3‐NOP‐equivalents/kg
[8]; 0.5 h post‐dose
  Plasma radioactivity associated with the plasma protein fraction: 4.4%
  Radioactivity in the aqueous phase of plasma: 95.6%
[8]; 24 h post‐dose
  Plasma radioactivity associated with the plasma protein fraction: 89.4%
  Radioactivity in the aqueous phase of plasma: 10.6%
[8]; LOD ≤ 0.07
  Nitrate esters in the aqueous phase of plasma, not detectable (LOD): < 0.07 mg/kg
[8]; LOD ≤ 0.21
  Nitrate esters in the aqueous milk fraction, not detectable (LOD): < 0.21 mg/kg
[8]; at sacrifice
  Radioactive residues in plasma: 1.6 mg 3‐NOP‐equivalents/kg
Beagle dogs; females, severe clinical signs in one female
  NOAEL: 100 mg 3‐NOP/kg bw per day
Beagle dogs; males
  NOAEL: 300 mg 3‐NOP/kg bw per day
Wistar rats [9]
  NOAEL for parental toxicity: 100 mg/kg bw per day
  NOAEL for reproduction and developmental toxicity: at least 100 mg/kg bw per day
